pKi: −log10 of the molar value. Activity calls are given as the source filed them. No cut-off for these calls is given here.
Molecular target: not listed separately
Test: Displacement of [125I]DMIC from amyloid beta 1-42 aggregates
Design: species or system Homo sapiens
Settings: not given

| SMILES | pKi |
| --- | --- |
| CN(C)c1ccc(/C=C/C(=O)c2ccc(I)cc2)o1 | 5.95 |
| CN(C)c1ccc(/C=C/C(=O)c2ccc(I)s2)o1 | 5.79 |
| Cc1ccc2c(c1)sc(-c1ccc(N(C)C)cc1)[n+]2C [THIOFLAVIN T] | < 5.00 |
| O=C(/C=C/c1ncc[nH]1)c1ccc(I)cc1 | 6.10 |
| CNc1ccc(C(=O)/C=C/c2ccc(Br)s2)cc1 | 6.70 |
| Nc1ccc(C(=O)/C=C/c2ccc(I)cc2)cc1 | 6.61 |
| O=C(/C=C/c1ccco1)c1ccc(I)cc1 | 6.04 |
| O=C(/C=C/c1nccs1)c1ccc(I)cc1 | < 5.00 |
| CN(C)c1ccc(/C=C/C(=O)c2ccc(Br)o2)o1 | < 5.00 |
| Nc1ccc(C(=O)/C=C/c2ccc(Br)s2)cc1 | 6.32 |
| Nc1c(/N=N/c2ccc(-c3ccc(/N=N/c4cc(S(=O)(=O)O)c5ccccc5c4N)cc3)cc2)cc(S(=O)(=O)O)c2ccccc12 [CONGO RED] | < 5.00 |
| CN(C)c1ccc(/C=C/C(=O)c2ccc(Br)o2)s1 | 5.58 |

Second part, the compound after the results:

| pKi | SMILES |
| --- | --- |
| 6.86 | CN(C)c1ccc(/C=C/C(=O)c2ccc(I)s2)s1 |
| 6.92 | Nc1ccc(/C=C/C(=O)c2ccc(I)s2)cc1 |
| 6.99 | O=C(/C=C/c1cccs1)c1ccc(I)cc1 |
| 7.88 | CN(C)c1ccc(C(=O)/C=C/c2ccc(I)cc2)cc1 |
| 7.85 | CNc1ccc(/C=C/C(=O)c2ccc(I)s2)cc1 |
| 7.03 | O=C(/C=C/c1ccsc1)c1ccc(I)cc1 |
| 6.90 | O=C(/C=C/c1ccoc1)c1ccc(I)cc1 |
| 7.62 | CNc1ccc(C(=O)/C=C/c2ccc(I)cc2)cc1 |
| 8.41 | CN(C)c1ccc(/C=C/C(=O)c2ccc(I)s2)cc1 |
| 6.97 | CN(C)c1ccc(C(=O)/C=C/c2ccc(Br)s2)cc1 |
| 6.95 | CN(C)c1ccc(/C=C/C(=O)c2ccc(I)cc2)s1 |
| 6.82 | O=C(/C=C/c1ccccc1)c1ccc(I)cc1 |
| 6.90 | CN(C)c1ccc(/C=C/C(=O)c2ccc(Br)o2)cc1 |

Organism: Mus musculus
Test: Binding affinity for beta amyloid plaques in Alzheimer's mouse model brain
Settings: not given
Summary of the method: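 Paraffin sections, 5 µm, of formaldehyde-fixed Alzheimer's model mouse brain. Deparaffinised, held in PBS 30 min, stained with compound at 100 µM in 50% ethanol, washed in PBS 15 min, then mounted. Fluorescence read by confocal microscopy at 458 excitation and 540–580 emission. Serial sections immunostained for β-amyloid with DAB.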

| Activity | SMILES |
| --- | --- |
| Active | CN(C)c1ccc(/C=C/C(=O)c2ccc(I)s2)cc1 |

Test system: Brain
Test: Biodistribution in ddY mouse brain at 4.2 to 6.3 kBq, iv after 2 mins
Type: ADME, organism-based
Settings: in vivo
Summary of the method: (§1)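 [125I]-labelled ligand in saline with 10% ethanol, given by tail-vein injection to normal ddY mice (5 weeks old, 23–25 g). Mice killed at set times post-injection. Organs removed and weighed, radioactivity gamma-counted, expressed as % injected dose per gram. Mean (SD) of five mice per time point.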

| Drug uptake [% ID/g] | SMILES |
| --- | --- |
| 2.46 | CN(C)c1ccc(/C=C/C(=O)c2ccc([125I])s2)cc1 |

Test system: Brain
Test: Biodistribution in ddY mouse brain at 4.2 to 6.3 kBq, iv after 10 mins
Type: ADME, organism-based
Settings: in vivo
Summary of the method: as §1

| Drug uptake [% ID/g] | SMILES |
| --- | --- |
| 0.75 | CN(C)c1ccc(/C=C/C(=O)c2ccc([125I])s2)cc1 |

Test system: Brain
Test: Biodistribution in ddY mouse brain at 4.2 to 6.3 kBq, iv after 30 mins
Type: ADME, organism-based
Settings: in vivo, 0.5 h
Summary of the method: as §1

| Drug uptake [% ID/g] | SMILES |
| --- | --- |
| 0.31 | CN(C)c1ccc(/C=C/C(=O)c2ccc([125I])s2)cc1 |

Test system: Brain
Test: Biodistribution in ddY mouse brain at 4.2 to 6.3 kBq, iv after 60 mins
Type: ADME, organism-based
Settings: in vivo, 1 h
Summary of the method: as §1

| Drug uptake [% ID/g] | SMILES |
| --- | --- |
| 0.21 | CN(C)c1ccc(/C=C/C(=O)c2ccc([125I])s2)cc1 |
